How the values were obtained:
Format in all cases: functional
SK-MEL-2 [1] = assay: Cytotoxicity against human SK-MEL-2 cells assessed as cell growth at 100 nM after 48 hrs by sulforhodamine B assay; conditions: SK-MEL-2, 48 h, read-out: Activity
UACC-257 [2] = assay: Cytotoxicity against human UACC257 cells assessed as cell growth at 100 nM after 48 hrs by sulforhodamine B assay; conditions: UACC-257, 48 h, read-out: Activity
OVCAR-3 = assay: Cytotoxicity against human OVCAR-3 cells assessed as cell growth at 100 nM after 48 hrs by sulforhodamine B assay; conditions: OVCAR-3, 48 h, read-out: Activity
NCI/ADR-RES [3] = assay: Cytotoxicity against human NCI/ADR-RES cells assessed as cell growth at 100 nM after 48 hrs by sulforhodamine B assay; conditions: read-out: Activity
MDA-MB-435 = assay: Cytotoxicity against human MDA-MB-435 cells assessed as cell growth at 10 uM; conditions: read-out: Activity
Procedure, shortened: (§1)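 NCI-60 screen: cells grown in RPMI 1640 with 5% FBS and 2 mM L-glutamine, plated at 5000–40,000 cells/well according to doubling time, and preincubated 24 h at 37 °C, 5% CO2. The single 10 µM dose (DMSO stock) was added, then incubated 48 h. Cells were TCA-fixed and stained with 0.4% SRB, read at 515 nm, and growth % calculated against time-zero and control plates.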

SK-MEL-5 = assay: Cytotoxicity against human SK-MEL-5 cells assessed as cell growth at 10 uM; conditions: read-out: Activity; procedure, shortened: as §1
UACC-257 [4] = assay: Cytotoxicity against human UACC257 cells assessed as cell growth at 10 uM; conditions: read-out: Activity; procedure, shortened: as §1
KM12 [5] = assay: Cytotoxicity against human KM12 cells assessed as cell growth at 1 uM after 48 hrs by sulforhodamine B assay; conditions: KM12, 48 h, read-out: Activity
SW-620 [6] = assay: Cytotoxicity against human SW620 cells assessed as cell growth at 1 uM after 48 hrs by sulforhodamine B assay; conditions: SW-620, 48 h, read-out: Activity
SW-620 [7] = assay: Cytotoxicity against human SW620 cells assessed as cell growth at 0.01 uM after 48 hrs by sulforhodamine B assay; conditions: SW-620, 48 h, read-out: Activity
SF-295 [8] = assay: Cytotoxicity against human SF295 cells assessed as cell growth at 0.01 uM after 48 hrs by sulforhodamine B assay; conditions: SF-295, 48 h, read-out: Activity
[9] = Growth inhibition of human NCI60 cells at 10 uM after 48 hrs by sulforhodamine B assay relative to control; conditions: NCI60, 48 h, read-out: GI
Procedure, shortened: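 Single-dose NCI screen at 10 µM across the 60-line panel, 48 h exposure at 37 °C after a 24 h preincubation. Adherent cells were fixed with cold TCA and stained with 0.4% SRB, and absorbance was read at 515 nm. Inhibition % was taken as 100 minus growth %, and the mean across all lines was reported.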

SK-MEL-2 [10] = assay: Cytotoxicity against human SK-MEL-2 cells assessed as cell growth at 0.01 uM after 48 hrs by sulforhodamine B assay; conditions: SK-MEL-2, 48 h, read-out: Activity
PC-3 = assay: Cytotoxicity against human PC3 cells assessed as cell growth at 0.01 uM after 48 hrs by sulforhodamine B assay; conditions: PC-3, 48 h, read-out: Activity
SF-539 = assay: Cytotoxicity against human SF539 cells assessed as cell growth at 0.001 uM after 48 hrs by sulforhodamine B assay; conditions: SF-539, 48 h, read-out: Activity
U-251 = assay: Cytotoxicity against human U251 cells assessed as cell growth at 0.001 uM after 48 hrs by sulforhodamine B assay; conditions: U-251, 48 h, read-out: Activity
SN12C = assay: Cytotoxicity against human SN12C cells assessed as cell growth at 0.001 uM after 48 hrs by sulforhodamine B assay; conditions: read-out: Activity
[11] = Growth inhibition of human […] cells after 48 hrs by sulforhodamine B assay
Procedure, shortened: (§2)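 NCI 60-cell screen, five-dose mode. Cells grown in RPMI 1640 with 5% FBS and 2 mM L-glutamine and plated at 5000-40,000 cells/well according to doubling time. After 24 h preincubation, a Tz plate was TCA-fixed. Five concentrations (10-fold or 1/2 log dilutions) were applied for 48 h at 37 °C. SRB staining read at 515 nm. IC50 taken from [(Ti-Tz)/(C-Tz)]×100 = 50.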

NCI-H322M = assay: Growth inhibition of human NCI-H322M cells after 48 hrs by sulforhodamine B assay; procedure, shortened: as §2
NCI-H460 = assay: Growth inhibition of human NCI-H460 cells after 48 hrs by sulforhodamine B assay; conditions: NCI-H460, 48 h; procedure, shortened: as §2
SNB-75 = assay: Growth inhibition of human SNB75 cells after 48 hrs by sulforhodamine B assay; conditions: SNB-75, 48 h; procedure, shortened: as §2
LOX IMVI = assay: Growth inhibition of human LOXIMVI cells after 48 hrs by sulforhodamine B assay; procedure, shortened: as §2
SR = assay: Cytotoxicity against human SR cells assessed as cell growth at 10 uM; conditions: read-out: Activity; procedure, shortened: as §1
A498 = assay: Cytotoxicity against human A498 cells assessed as cell growth at 1 uM after 48 hrs by sulforhodamine B assay; conditions: A498, 48 h, read-out: Activity
Procedure, shortened: (§3)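 NCI-60 five-dose screen. Cells were grown in RPMI 1640 with 5% FBS and 2 mM L-glutamine, plated at 5000–40,000 cells/well and preincubated for 24 h. Time-zero plates were TCA-fixed. DMSO-solubilized drug was added at five concentrations (10-fold or ½-log serial dilutions) for 48 h at 37 °C, 5% CO2. Cells were TCA-fixed, stained with 0.4% SRB and read at 515 nm. Percent growth used time-zero, control and test absorbances.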

NCI-H23 = assay: Cytotoxicity against human NCI-H23 cells assessed as cell growth at 10 uM; conditions: read-out: Activity; procedure, shortened: as §1
NCI-H522 = assay: Cytotoxicity against human NCI-H522 cells assessed as cell growth at 10 uM; conditions: read-out: Activity; procedure, shortened: as §1
SF-295 [12] = assay: Cytotoxicity against human SF295 cells assessed as cell growth at 10 uM; conditions: read-out: Activity; procedure, shortened: as §1
CCRF-CEM = assay: Cytotoxicity against human CCRF-CEM cells assessed as cell growth at 10 uM after 48 hrs by sulforhodamine B assay; conditions: read-out: Activity; procedure, shortened: as §3
K562 = assay: Cytotoxicity against human K562 cells assessed as cell growth at 10 uM after 48 hrs by sulforhodamine B assay; conditions: K562, 48 h, read-out: Activity
EKVX = assay: Cytotoxicity against human EKVX cells assessed as cell growth at 10 uM after 48 hrs by sulforhodamine B assay; conditions: read-out: Activity
KM12 [13] = assay: Cytotoxicity against human KM12 cells assessed as cell growth at 10 uM after 48 hrs by sulforhodamine B assay; conditions: KM12, 48 h, read-out: Activity
UACC-257 [14] = assay: Cytotoxicity against human UACC257 cells assessed as cell growth at 10 uM after 48 hrs by sulforhodamine B assay; conditions: UACC-257, 48 h, read-out: Activity
NCI/ADR-RES [15] = assay: Cytotoxicity against human NCI/ADR-RES cells assessed as cell growth at 10 uM after 48 hrs by sulforhodamine B assay; conditions: read-out: Activity
[16] = read-out: LC50 (the source's name)

## COc1cc(C)cc(-c2nn(CC#N)cc2-c2ccc(-c3cccc(C(C)=O)c3)nc2)c1
SK-MEL-2 [1]
  growth at 0.1 µM: 88%
UACC-257 [2]
  growth at 0.1 µM: 70%
OVCAR-3
  growth at 0.1 µM: 66%
NCI/ADR-RES [3]
  growth at 0.1 µM: 59%
MDA-MB-435
  growth at 10 µM: -27.8%
SK-MEL-5
  growth at 10 µM: 4.86%
UACC-257 [4]
  growth at 10 µM: 50.8%
KM12 [5]
  growth at 1 µM: 4%
SW-620 [6]
  growth at 1 µM: 4%
SW-620 [7]
  growth at 0.01 µM: 91%
SF-295 [8]
  growth at 0.01 µM: 98%
[9]
  inhibition of growth at 10 µM: 78.7%
SK-MEL-2 [10]
  growth at 0.01 µM: 89%
PC-3
  growth at 0.01 µM: 88%
SF-539
  growth at 0.001 µM: 94%
U-251
  growth at 0.001 µM: 98%
SN12C
  growth at 0.001 µM: 92%
[11]
  GI50: 3.3 µM
  TGI: 18.6 µM
[11]; [16]
  CC50: > 100 µM
NCI-H322M
  GI50: 4.36 µM
  TGI: 50.8 µM
NCI-H322M; [16]
  CC50: > 100 µM
NCI-H460
  GI50: 2.04 µM
  TGI: 5.72 µM
NCI-H460; [16]
  CC50: 26.6 µM
SNB-75
  GI50: 1.96 µM
  TGI: 6.24 µM
SNB-75; [16]
  CC50: > 100 µM
LOX IMVI
  GI50: 3.52 µM
  TGI: > 100 µM
LOX IMVI; [16]
  CC50: > 100 µM
SR
  growth at 10 µM: 18.4%
A498
  growth at 1 µM: -21%
NCI-H23
  growth at 10 µM: 25.1%
NCI-H522
  growth at 10 µM: -3.15%
SF-295 [12]
  growth at 10 µM: 16.9%
CCRF-CEM
  growth at 10 µM: 12%
K562
  growth at 10 µM: 9%
EKVX
  growth at 10 µM: -10%
KM12 [13]
  growth at 10 µM: -25%
UACC-257 [14]
  growth at 10 µM: 3%
NCI/ADR-RES [15]
  growth at 10 µM: -14%

Source: ChEMBL document CHEMBL1165950, “Design and synthesis of new potent anticancer pyrazoles with high FLT3 kinase inhibitory selectivity” (Bioorg Med Chem, 2010)
